Reference: ChEMBL document CHEMBL4364287, “Enhanced Inhibition of Influenza A Virus Adhesion by Di- and Trivalent Hemagglutinin Inhibitors” (J Med Chem, 2019)
The source made the active and inactive calls. The calls are words filed in the database; no cut-off is given here.

Legend:
[1] = system: Influenza A virus (A/duck/Hunan/795/2002(H5N1)); test: Inhibition of sensor loaded biotinylated-LAMP1 binding to Influenza A virus (A/duck/Hunan/795/2002 (H5N1)) […] expressed in Influenza virus H5N1 by biolayer interferometric analysis relative to control
[2] = Inhibition of sensor loaded biotinylated-LAMP1 binding to Influenza A virus (A/Netherlands/178/1995(H3N2)) H3 hemagglutinin expressed in Influenza virus WU95 in presence of NA inhibitor oseltamivir carboxylate by biolayer interferometric analysis
How it was run: (§1)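 OctetRed BLI: streptavidin sensors were saturated with biotinylated LAMP1 in PBS pH 7.4. They were dipped into WU95 (8 HAU, 2.5 × 10^8 particles per well) preincubated 4 h at room temperature with compound and 10 µM (end concentration) oseltamivir carboxylate. Initial binding rate was compared with a no-compound control.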

Influenza A virus [3] = test: (§2) Antiviral activity against Influenza A virus WU95 expressing Influenza A virus (A/Netherlands/178/1995(H3N2)) H3 hemagglutinin infected in MDCK2 cells preincubated with virus for 4 hrs followed by cell infection and measured at 7 hrs post-infection by DAPI staining-based assay; type: functional, organism-based
How it was run: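 Single-cycle infection: WU95 in Opti-mem was preincubated 4 h at room temperature with varying compound concentrations. Confluent MDCK-II cells were inoculated in triplicate at MOI 0.005 and fixed at 7 h post-infection in methanol (−20 °C, 5 min). Cells were immunostained for nucleoprotein (HB65, Alexa 488 secondary), counterstained with DAPI, and infected cells per well were counted.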

[4] = system: Influenza A virus (A/Netherlands/178/1995(H3N2)); test: Inhibition of sensor loaded biotinylated-LAMP1 binding to Influenza A virus (A/Netherlands/178/1995(H3N2)) H3 hemagglutinin expressed in Influenza virus WU95 at 3 uM in presence of NA inhibitor oseltamivir carboxylate by biolayer interferometric analysis; how it was run: as §1
[5] = system: Influenza A virus (A/Bilthoven/1761/1976(H3N2)); test: Inhibition of sensor loaded biotinylated-LAMP1 binding to Influenza A virus (A/Bilthoven/1761/1976(H3N2)) H3 hemagglutinin expressed in Influenza virus VI75 at 3 uM by biolayer interferometric analysis
How it was run: (§3)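 BLI with streptavidin sensors loaded to saturation with biotinylated LAMP1 (PBS, pH 7.4). VI75 virus was preincubated 4 h at room temperature with 3 µM compound, without or with 10 µM oseltamivir carboxylate. Initial virus binding rate was compared with a compound-free control.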

[6] = system: Influenza A virus (A/Netherlands/178/1995(H3N2)); test: Potency index, ratio of compound 7 IC50 to test compound IC50 for inhibition of sensor loaded biotinylated-LAMP1 binding to Influenza A virus (A/Netherlands/178/1995(H3N2)) H3 hemagglutinin expressed in Influenza virus WU95
[7] = system: Influenza A virus (A/Bilthoven/1761/1976(H3N2)); test: Inhibition of sensor loaded biotinylated-LAMP1 binding to Influenza A virus (A/Bilthoven/1761/1976(H3N2)) H3 hemagglutinin expressed in Influenza virus VI75 at 3 uM in presence of NA inhibitor oseltamivir carboxylate by biolayer interferometric analysis; how it was run: as §3
Influenza A virus [8] = test: as §2, with “cells assessed as reduction in virus-induced cytopathogenicity” for “cells”, “after 3 days” for “at 7 hrs post-infection”; type: functional, organism-based
How it was run: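 WU95 virus was preincubated 4 h at room temperature in Opti-mem with varying compound concentrations. It was then inoculated onto confluent MDCK-II cells at MOI 0.005 and held 3 days with 1 µg/ml TPCK-trypsin to allow multiple rounds of infection. Cells were fixed and DAPI-stained, and monolayers inspected visually; absence of stained cells was taken as cell killing.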

[9] = Inhibition of sensor loaded biotinylated-LAMP1 binding to Influenza A virus (A/Netherlands/602/2009(H1N1)) […] by biolayer interferometric analysis
[10] = system: Influenza A virus (A/Netherlands/178/1995(H3N2)); test: Potency index, ratio of compound 8 IC50 to test compound IC50 for Inhibition of Influenza A virus (A/Netherlands/178/1995(H3N2)) H3 hemagglutinin expressed in Influenza virus WU95 assessed as reduction in human erythrocytes hemagglutination; type: cell-based
MDCK-II = test: Cytotoxicity against MDCK2 cells assessed as reduction in cell viability measured after 24 hrs by WST1 assay; type: cell-based, Canis lupus familiaris; conditions: dog
How it was run: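 MDCK-II cells were incubated 24 h in Opti-mem with compounds at different concentrations. Cell number and viability were then read by WST-1 assay.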

[11] = Inhibition of Influenza A virus (A/Netherlands/178/1995(H3N2)) H3 hemagglutinin expressed in Influenza virus WU95 assessed as reduction in human erythrocytes hemagglutination preincubated for 4 hrs followed by erythrocytes addition and measured after 2 hrs; type: cell-based
How it was run: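 Four hemagglutination units of virus were preincubated 4 h at room temperature with limiting compound dilutions in the presence of oseltamivir carboxylate. Then 0.5% (v/v) erythrocytes were added for 2 h at 4 °C. The lowest inhibiting concentration was recorded; two experiments were run in duplicate and means are reported.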

CC(=O)N[C@H]1[C@H](O[C@H]2[C@@H](O)[C@@H](CO)O[C@@H](O[C@H]3[C@H](O)[C@@H](O)[C@H](n4cc(-c5ccc(-c6cn(CCCC(=O)Nc7cccc(-c8cc(-c9cccc(NC(=O)CCCn%10cc(-c%11ccc(-c%12cn([C@@H]%13O[C@H](CO)[C@@H](O[C@@H]%14O[C@H](CO)[C@H](O)[C@H](O[C@@H]%15O[C@H](CO)[C@@H](O[C@@H]%16O[C@H](CO[C@]%17(C(=O)O)C[C@H](O)[C@@H](NC(C)=O)[C@H]([C@H](O)[C@H](O)CO)O%17)[C@H](O)[C@H](O)[C@H]%16O)[C@H](O)[C@H]%15NC(C)=O)[C@H]%14O)[C@H](O)[C@H]%13O)nn%12)cc%11)nn%10)c9)cc(-c9cccc(NC(=O)CCCn%10cc(-c%11ccc(-c%12cn([C@@H]%13O[C@H](CO)[C@@H](O[C@@H]%14O[C@H](CO)[C@H](O)[C@H](O[C@@H]%15O[C@H](CO)[C@@H](O[C@@H]%16O[C@H](CO[C@]%17(C(=O)O)C[C@H](O)[C@@H](NC(C)=O)[C@H]([C@H](O)[C@H](O)CO)O%17)[C@H](O)[C@H](O)[C@H]%16O)[C@H](O)[C@H]%15NC(C)=O)[C@H]%14O)[C@H](O)[C@H]%13O)nn%12)cc%11)nn%10)c9)c8)c7)nn6)cc5)nn4)O[C@@H]3CO)[C@@H]2O)O[C@H](CO)[C@@H](O[C@@H]2O[C@H](CO[C@]3(C(=O)O)C[C@H](O)[C@@H](NC(C)=O)[C@H]([C@H](O)[C@H](O)CO)O3)[C@H](O)[C@H](O)[C@H]2O)[C@@H]1O
Imax [1]: 50% | IC50 [2]: 710 nM | IC50 (Influenza A virus [3]): 4.4 µM | inhibition [4]: Active | inhibition [5]: Active | Ratio IC50 [6]: 428 | inhibition [7]: Active | Activity (Influenza A virus [8]): Active | IC50 [9]: 2700 nM | Ratio IC50 [10]: 38 | Activity (MDCK-II): Non-Toxic | Ki [11]: 9.4 µM
